Measured values pooled from the literature.
Each line is one published result; the experiments were not run side by side.
EGFR L861Q: Epidermal growth factor receptor (EGFR, Homo sapiens, UniProt P00533, L861Q)
EGFR A750P/del747-749: Epidermal growth factor receptor (EGFR, Homo sapiens, UniProt P00533, A750P/del747-749)
EGFR del747-750/T751S: Epidermal growth factor receptor (EGFR, Homo sapiens, UniProt P00533, del747-750/T751S)
EGFR T790M: Epidermal growth factor receptor (EGFR, Homo sapiens, UniProt P00533, T790M)
EGFR G719S: Epidermal growth factor receptor (EGFR, Homo sapiens, UniProt P00533, G719S)
EGFR L858R/T790M: Epidermal growth factor receptor (EGFR, Homo sapiens, UniProt P00533, L858R/T790M)
EGFR: Epidermal growth factor receptor (EGFR, Homo sapiens, UniProt P00533)
EGFR L858R: Epidermal growth factor receptor (EGFR, Homo sapiens, UniProt P00533, L858R)
EGFR G719C: Epidermal growth factor receptor (EGFR, Homo sapiens, UniProt P00533, G719C)
EGFR del747-752/P753S: Epidermal growth factor receptor (EGFR, Homo sapiens, UniProt P00533, del747-752/P753S)

Structure (SMILES) | target | effect on | method | concentration | remaining binding [%]
CC1CCCN1c1nccc(-c2cnn3ncccc23)n1 (stereo not shown) | EGFR L861Q | binding |  | 1 µM | 100
CO[C@@H](C)c1c(Nc2ccc([C@H](N(C)C(=O)C3CCS(=O)(=O)CC3)C(F)(F)F)cc2)cnc2cc(Cl)nn12 | EGFR A750P/del747-749 | cell-free assay | competition with immobilised ligand | 1 µM | 99
O=C(NC1CCC1)c1ccc2nc(-c3cccc(NS(=O)(=O)NCCN4CCCCC4)c3)cn2c1 | EGFR del747-750/T751S | cell-free assay | competition with immobilised ligand | 10 µM | 100
CN(C)c1nccc(-c2cnn3ncccc23)n1 | EGFR T790M | binding |  | 1 µM | 100
c1cncc(-c2cccc(Nc3nccc(NC4CCCCC4)n3)c2)c1 | EGFR G719S | binding | competition with immobilised ligand | 10 µM | 68
c1cnn2ncc(-c3ccnc(N4CCC45COC5)n3)c2c1 | EGFR L858R/T790M | binding |  | 1 µM | 65
FC(F)(F)Oc1cccc(-c2cnc3ccc(-c4ccncc4)nn23)c1 | EGFR | cell-free assay | competition with immobilised ligand | 5 µM | 79
O=C(NCCCC1CCCCC1)c1ccc(CNC(=O)c2cnn(-c3ccccc3)c2C(F)(F)F)cc1 | EGFR L858R/T790M | cell-free assay | competition with immobilised ligand | 0.1 µM | 95
CCN1CCN(Cc2ccc(C(=O)Nc3ccc(C)c(Oc4ccc5c(c4)CC(=O)N5)c3)cc2C(F)(F)F)CC1 | EGFR L858R/T790M | binding | competition with immobilised ligand | 1 µM | 90
O=C(NCCCN1CCOCC1)c1ccc(Nc2nccc(-c3cc4ccccc4s3)n2)cc1 | EGFR | binding | competition with immobilised ligand | 1 µM | 87
C[C@@H](c1cccc(C#N)c1)n1cc(Cl)cc(C(N)=O)c1=N | EGFR L858R | cell-free assay | competition with immobilised ligand | 1 µM | 100
CCN(CC)Cc1cc(Nc2ccnc3cc(Cl)ccc23)ccc1O | EGFR | cell-free assay | competition with immobilised ligand | 10 µM | 91
O=C(c1ccc(Nc2nccc(-c3cc4ccccc4s3)n2)cc1)N1CCC(N2CCCC2)CC1 | EGFR del747-750/T751S | binding | competition with immobilised ligand | 1 µM | 82
COc1cccc(CNC(=O)c2nc3scc(COCc4ccc(C(=O)O)cc4)c3c(=O)[nH]2)c1 | EGFR A750P/del747-749 | cell-free assay | competition with immobilised ligand | 1 µM | 76
Cc1cnc(Nc2ccc(C(=O)N3CCC(N4CCCC4)CC3)cc2)nc1-c1cc2ccccc2s1 | EGFR T790M | binding | competition with immobilised ligand | 1 µM | 56
CN(c1nccc(-c2cnn3ncccc23)n1)C1CC1 | EGFR L858R | binding |  | 1 µM | 100
O=C(Nc1cccnn1)N1CC(C/C=C/c2cncc(Oc3ccc(C(F)(F)F)cn3)n2)C1 | EGFR G719S | cell-free assay | competition with immobilised ligand | 1 µM | 100
Nc1ncc2c(n1)-c1c([nH]c3ccc(C#CC4CC4)cc13)CCCC2 | EGFR T790M | binding | competition with immobilised ligand | 1 µM | 86
CCOC(=O)c1cc2cc(-c3cc(C(=O)NCc4ccc(C(=O)O)cc4)nn3C)ccc2[nH]1 | EGFR T790M | cell-free assay | competition with immobilised ligand | 0.1 µM | 89

Structure (SMILES) | target | effect on | method | concentration | remaining binding [%]
COc1ccnn2ncc(-c3ccnc(N(C)C)n3)c12 | EGFR L861Q | binding |  | 1 µM | 97
CN1CCN(c2ccc(Nc3nccc(-c4cccc([N+](=O)[O-])c4)n3)cc2C(F)(F)F)CC1 | EGFR L861Q | binding |  | 10 µM | 96
COc1ncc2cc3ccccc3nc2c1C#N | EGFR L861Q | cell-free assay | competition with immobilised ligand | 5 µM | 100
CNC(=O)[C@@H]1CC[C@@H](n2c(-c3ccc4cnccc4c3)nc3ccc(C(=O)NCc4cccc(C(N)=O)c4)cc32)C1 | EGFR | binding | competition with immobilised ligand | 1 µM | 100
O=C(NCCCN1CCOCC1)c1ccc(Nc2ncc(Cl)c(-c3ccc(Cl)s3)n2)cc1 | EGFR G719S | binding | competition with immobilised ligand | 1 µM | 100
O=C(N1CCS(=O)(=O)CC1)N1C[C@H](c2ccc(OC(F)(F)F)cc2)C[C@H](c2nc(C3CC3)no2)C1 | EGFR T790M | cell-free assay | competition with immobilised ligand | 1 µM | 100
CC(C)(C)c1ccc(-c2nc(CBr)nn2-c2cccc(O)c2)cc1 | EGFR L858R | cell-free assay | competition with immobilised ligand | 10 µM | 78
COc1cnc(Nc2cccc(S(N)(=O)=O)c2)nc1N1CCN(c2ccccc2)C(=O)C1 | EGFR G719C | binding | competition with immobilised ligand | 1 µM | 100
O=C(Nc1c[nH]nc1C(=O)NC1CCNCC1)c1cc(F)cc(F)c1 | EGFR del747-752/P753S | binding | competition with immobilised ligand | 1 µM | 100
COc1cnc(Nc2cccc(S(N)(=O)=O)c2)nc1N1CCN(c2ccccc2)CC1 | EGFR L858R | binding | competition with immobilised ligand | 1 µM | 89
O=C(c1ccc(Nc2ncc(Cl)c(-c3cc4ccccc4s3)n2)cc1)N1CCC(N2CCCC2)CC1 | EGFR del747-750/T751S | binding | competition with immobilised ligand | 1 µM | 89
C[C@@H]1CN(c2ccc3ncc(-c4ccc5[nH]nc(C6CC6)c5c4)n3n2)C[C@H](C)O1 | EGFR | binding | competition with immobilised ligand | 50 nM | 60
C[C@H]1CCN(c2nccc(-c3cnn4ncccc34)n2)C1 | Epidermal growth factor receptor (EGFR, Homo sapiens, UniProt P00533, del746-750) | binding |  | 1 µM | 71
O=C(c1ccc(Nc2ncc(Cl)c(-c3ccc(Cl)s3)n2)cc1)N1CCC(N2CCCC2)CC1 | EGFR del747-752/P753S | binding | competition with immobilised ligand | 1 µM | 82
CN1CCN(c2ccc(Nc3nccc(-c4ccccc4)n3)cc2C(F)(F)F)CC1 | EGFR T790M | binding |  | 10 µM | 77
Cc1cnn2ncc(-c3ccnc(N(C)C)n3)c2c1 | EGFR L858R/T790M | binding |  | 1 µM | 100
CS(=O)(=O)N1CCCC(NC(=O)[C@H](CCC2CCCCC2)NC(=O)c2ccc(CNc3ncnc4c3nnn4-c3ccccc3)cc2)C1 (stereo partly shown) | EGFR del747-752/P753S | cell-free assay | competition with immobilised ligand | 0.1 µM | 66
O=C(NCC1CCOCC1)c1n[nH]cc1NC(=O)c1c(F)cccc1F | EGFR G719C | binding | competition with immobilised ligand | 1 µM | 100
